This is a sample that favours compounds with a hit; in the whole collection about 4.5% have one here.
TAAR1 antagonist – antagonists of human TAAR1; hit rate 1.5% among 360,000; Q96RJ0; CHO RD-HGA16 TAAR1, Fluo-8 calcium fluorescence, antagonist; inhibition, % at 3 µM;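 active = inhibition above a per-plate cutoff, the mean inhibition of test compounds on that plate plus 3 SD, cut at about 49% in these data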;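 note: 0% = DMSO plus EC80 beta-PEA response and 100% = DMSO alone without agonist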
Target sequence (Q96RJ0 whole entry, looked up): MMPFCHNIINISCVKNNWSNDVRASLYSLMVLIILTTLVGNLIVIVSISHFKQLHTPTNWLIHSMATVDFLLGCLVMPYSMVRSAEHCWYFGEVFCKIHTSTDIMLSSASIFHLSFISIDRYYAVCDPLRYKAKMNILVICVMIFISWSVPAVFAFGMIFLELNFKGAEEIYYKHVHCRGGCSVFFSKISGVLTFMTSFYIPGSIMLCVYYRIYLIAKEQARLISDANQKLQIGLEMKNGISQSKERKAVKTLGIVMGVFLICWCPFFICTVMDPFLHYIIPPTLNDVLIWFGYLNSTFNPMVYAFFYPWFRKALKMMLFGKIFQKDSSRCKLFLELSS
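System: CHO RD-HGA16 cells bearing hTAAR1. Reagent: EC80 β-phenethylamine stimulus. Schedule: seeding 17-24 h prior, 75-min 37 °C, 30-min RT dye loading. Signal: Fluo-8 intracellular calcium dye fluorescence, real-time kinetic reads. Read-out: % inhibition from peak post-agonist over basal fluorescence ratio. Benchmarks: vehicle wells and EC80 agonist wells. Replicates: n of 1.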
OX1R antag-1 – human HCRTR1 antagonism; O43613; CHO/OX1R cells, Fluo-8 calcium fluorescence, orexin A; inhibition, % at 5 µM; hit rate 0.43% among 330,000;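 active = inhibition above its plate's threshold, mean inhibition of all tested compounds on the plate plus 3 SD, cut at about 37% in these data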;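 note: 0% = orexin A challenge wells and 100% = SB-334867-A antagonist wells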
CHO parental Ca – signal in parental CHO cells, OX1R antagonist counter-screen; parental CHO-K1, ATP-induced calcium, Fluo-8 fluorescence; inhibition, % at 5.6 µM; hit rate 0.63% among 330,000; AID 463079;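 active = inhibition above that plate's mean sample inhibition plus 3 SD, cut at about 26% in these data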;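 note: 0% = ATP-challenged DMSO wells and 100% = DMSO wells without ATP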
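Test system: untransfected parental CHO cell line. Compound: one dose, 5.6 µM nominal. Detection: intracellular calcium via Fluo-8 no-wash fluorescent dye. Measure: % inhibition. Benchmarks: ATP-challenged DMSO wells low, unchallenged DMSO wells high.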
GPR7 antagonist – human neuropeptides B/W receptor 1 antagonism | P48145 | GPR7-expressing cells, fluorescence antagonist assay | inhibition, % at 4.4 µM | hit rate 1.1% among 290,000 | AID 1861; in the data active = inhibition above about 16%, passing the limit was not always enough;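 note: cells stimulated with the agonist NPW; 0% = agonist with vehicle and 100% = vehicle without agonist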
OX1R antag-2 – OX1R (human) antagonism; hit rate 1.8% among 330,000; inhibition, % at 6.6 µM; OX1R-expressing cells, FRET antagonist read-out; in the data active = inhibition mostly above about 38%, no sharp cut-off; inactive = mostly below about 40%;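 note: 0% = agonist challenge alone and 100% = reference antagonist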
TAAR1 ag – human TAAR1 agonism; activation, % at 3 µM; Q96RJ0; hit rate 0.99% among 360,000; CHO RD-HGA16 TAAR1, Fluo-8 calcium fluorescence; vehicle wells 0%, saturating PEA agonist 100%;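 active = activation above the mean activation of all test compounds in the run plus 3 SD, cut at about 38% in these data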
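Test system: RD-HGA16 (CHO) cells co-expressing Gα16 and hTAAR1 | Doses: Single dose, 3 µM | Schedule: 17-24 h seeding, 75 min 37 °C dye, 30 min RT | Evaluation: % activation from peak over basal fluorescence ratio, DMSO-to-PEA scaled | Technique: Kinetic Fluo-8 calcium fluorescence | Benchmarks: Low control DMSO, high control PEA (EC100)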
Starred values were filed as active, the others as inactive; / = not tested or not shown.

SMILES	TAAR1 antagonist	OX1R antag-1	CHO parental Ca	GPR7 antagonist	OX1R antag-2	TAAR1 ag
CCO[C@@H]1OC(C(=O)NCc2ccccc2)=C[C@H](c2ccc3c(c2)OCO3)[C@H]1CCCO	-10.7	-28.9	-16.7	-14.9	13.5	9.6
COc1cc(CN(CC(C)C)S(=O)(=O)c2ccccc2Br)cc(OC)c1	10.1	34.6	-19.9	/	33.5*	2.4
C=CCN(C(=O)c1cccc(C(F)(F)F)c1)C1(C(=O)Nc2ccccc2)CCN(C(C)C)CC1	11.0	-38.1	-22.6	18.4*	9.6	11.3
CCn1c(Cn2nnc(-c3ccccc3)n2)nnc1SCC(=O)Nc1cccc(C)c1C	-22.1	5.8	-15.3	7.5	76.7*	1.8
CC(=O)Nc1cccc(-c2cc(NC=O)c3ncc(-c4ccc(C(C)=O)cc4)n3c2)c1	43.3	/	/	/	/	12.5
O=C(/C=C(\Nc1ccc(Br)c(F)c1)c1ccccc1)c1ccccc1	-19.6	/	/	/	/	0.1
O=C(Nc1cccc(-c2cn3ccccc3n2)c1)c1cccc(Cl)c1	21.4	82.5*	72.5*	-18.0	92.6*	24.6
Cc1ccccc1N1C(=O)c2sc3nc4c(c(=O)n3c2C1=O)CCC4	/	-27.8	-14.7	-11.2	4.8	/
COc1ccc(C(=O)Oc2ccc3oc(=O)sc3c2)cc1	4.4	26.7	57.0*	6.3	0.3	5.8
CCN1CCN(CCNC(=O)c2ccc3c(c2)N(Cc2ccc(F)cc2)C(=O)/C(=C/c2ccccc2)S3)CC1	28.8	-14.5	14.0	29.0*	18.6	17.9
CC(C)Cn1c(N)c(C(=O)COC(=O)/C=C/c2ccccc2)c(=O)n(C)c1=O	9.5	47.3	78.1*	/	45.9	6.6
CCCN(CCC)S(=O)(=O)c1ccc(Cl)c([N+](=O)[O-])c1	6.5	-25.9	-15.1	42.5*	35.9	4.6
N#C/C(=N\Nc1ccc(F)cc1)C(=O)C1CC1	-20.8	3.8	0.2	-11.0	9.1	7.7
O=C(O)C1=NN(c2cc(Cl)c(S(=O)(=O)O)cc2Cl)C(=O)C1	-1.3	/	/	/	/	2.9
COc1cc(/C=N/NC(=O)c2ccc(C)nc2)cc([N+](=O)[O-])c1O	-7.8	-23.9	-15.7	8.1	42.8*	5.8
CCC(=O)N1CCC2(CC1)Oc1ccc(Cl)cc1C(=O)C21CC(c2ccccc2)=NO1 (centres undefined)	53.9*	-4.5	-6.1	/	29.3	24.9
COc1ccc(Cn2c(=N)c(C(=O)NCC3CCCO3)cc3c(=O)n4ccccc4nc32)cc1 (centres undefined)	-8.4	-38.7	-19.6	8.7	61.1*	0.1
Cc1ccc([C@H]2C(C(=O)O)=CC[C@@H](c3ccc(C(C)C)cc3)N2S(=O)(=O)c2ccc(C)cc2)cc1	12.4	28.6	36.6*	/	29.1	1.0
COc1ccc([N+](=O)[O-])c2c(=O)ccoc12	1.2	-10.7	-7.8	-2.5	29.5	0.3
O=C(O)c1cc(-c2ccccc2Cl)n(-c2cccc(Cl)c2)n1	-7.5	13.1	-7.9	0.3	37.3*	0.7
C=CCn1c(O)c(N=NC(=O)CNC(=O)c2ccncc2)c2ccccc21	-1.2	-11.9	-12.1	4.5	67.3*	6.6
COc1ccccc1CCn1cnc(-c2ccc(OC)c(OC)c2)c1C(C)C	25.8	/	/	/	/	42.0*
Cc1ccc(C(=O)N(C)CCOc2ccccc2)cc1S(=O)(=O)N1CCCCC1	5.7	-2.4	-11.8	/	10.1	7.2
COc1ccc([N+](=O)[O-])cc1NS(=O)(=O)c1ccc(C)cc1	3.4	-8.8	0.4	-4.7	9.3	2.5
Cc1cccc(OCCN2C(=O)C(=O)c3cc(C)ccc32)c1	-6.8	-4.0	-11.1	9.3	15.3	-1.3
NC(=O)CN1CCN(CCN2C(=O)c3cccc4cccc(c34)C2=O)CC1	-5.2	-1.9	-4.7	-9.3	41.6*	0.0
COC(=O)N/N=C/c1ccc(-c2ccc(C)c(Cl)c2)o1	-7.7	-23.7	-5.5	-4.5	7.8	-1.0
COC(=O)Cn1c(=O)c2c(nc3n2CC(C)CN3c2ccc(C)c(C)c2)n(C)c1=O (centres undefined)	-24.6	-36.0	-19.0	/	0.2	-2.9

Compound activity deposited in PubChem BioAssay by The Scripps Research Institute Molecular Screening Center.
